Values after ≈ are worked out from the molar mass of the structure shown. Active and inactive are the calls of the source. The rule behind the calls is not given here.
Experiments:
[1] = system: Lipaphis erysimi; assay: Insecticidal activity against Lipaphis erysimi (mustard aphids) assessed as mortality at 50 mg/L after 24 hr; type: functional; conditions: in Brassica
Procedure, shortened: (§1)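 Apterous adult Lipaphis erysimi reared on mustard leaves. Compounds from a 10 g/L DMSO–acetone stock suspended in water with 0.5% emulsifier to 50, 100 or 200 mg/L. Leaf discs carrying 30–50 aphids were dipped 3 s and blotted, then held at 25 ± 1 °C and 50–60% RH. Mortality scored at 24 and 48 h and corrected against solvent control. Triplicate; LC50/LC90 by probit–log concentration regression.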

[2] = system: Culex quinquefasciatus; assay: Insecticidal activity against fourth-instar larval stage of Culex quinquefasciatus assessed as increase in mortality after 24 hr; type: functional
Procedure, shortened: (§2)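 Early 4th-instar Culex pipiens quinquefasciatus from laboratory cultures, 20 per bowl in 10 mL test solution at 27 °C. Compounds from a 10 g/L DMSO–acetone stock suspended in water with 0.5% Tween-80 to 1, 10, 50 or 100 mg/L final. Dead larvae, those unable to reach the surface on shaking, counted at 0, 2, 12 and 24 h. Abbott-corrected against solvent control; triplicate; probit analysis.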

[3] = system: Culex quinquefasciatus; assay: Insecticidal activity against fourth-instar larval stage of Culex quinquefasciatus assessed as increase in mortality after 2 to 24 hr; type: functional, organism-based
Procedure, shortened: (§3)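 Early 4th-instar Culex pipiens quinquefasciatus larvae, 20 per bowl in 10 mL test solution. Compounds taken from a 10 g/L DMSO/acetone stock into water with 0.5% Tween-80 (final 1, 10, 50, 100 mg/L), held at 27 °C. Dead larvae, those unable to reach the surface on shaking, counted at 0, 2, 12 and 24 h. Abbott-corrected against solvent control, triplicate; LC50/LC90 by probit regression.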

[4] = system: Culex quinquefasciatus; assay: Insecticidal activity against fourth-instar larval stage of Culex quinquefasciatus assessed as increase in mortality at 50 mg/L after 24 hr; type: functional, organism-based; procedure, shortened: as §3
[5] = Cytotoxicity against Spodoptera frugiperda (fall armyworm) Sf9 cells assessed as growth inhibition at 200 mg/L after 24 hr by MTT assay; type: functional; conditions: for inhibition of growth at 200 µg/mL: Spodoptera frugiperda, Sf9, 24 h, read-out: GI
Procedure, shortened: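 Sf9 cells kept at 27 °C in TC-199-MK with 10% FCS, L-glutamine and penicillin–streptomycin–neomycin. Log-phase cells in 96-well plates were exposed for 6, 12 or 24 h to compounds diluted in medium from a 1,000 mg/L DMSO stock, with 1% DMSO final; DMSO alone as control. MTT added for 3 h, formazan dissolved in DMSO, A570 read. Inhibition % = (Acontrol−Atreatment)/Acontrol×100. Run in triplicate.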

[6] = system: Lipaphis erysimi; assay: Insecticidal activity against Lipaphis erysimi (mustard aphids) assessed as mortality at 200 mg/L after 48 hr; type: functional; conditions: in Brassica; procedure, shortened: as §1
[7] = system: Lipaphis erysimi; assay: Insecticidal activity against Lipaphis erysimi (mustard aphids) assessed as increase in mortality after 48 hr; type: functional
[8] = system: Culex quinquefasciatus; assay: Insecticidal activity against fourth-instar larval stage of Culex quinquefasciatus assessed as mortality at 1 mg/L after 24 hr; type: functional; procedure, shortened: as §2
[9] = system: Culex quinquefasciatus; assay: Insecticidal activity against fourth-instar larval stage of Culex quinquefasciatus assessed as mortality at 100 mg/L after 24 hr; type: functional; procedure, shortened: as §2
[10] = system: Culex quinquefasciatus; assay: Insecticidal activity against fourth-instar larval stage of Culex quinquefasciatus assessed as increase in mortality at 50 to 100 mg/L after 24 hr; type: functional, organism-based; procedure, shortened: as §3
[11] = system: Lipaphis erysimi; assay: Insecticidal activity against Lipaphis erysimi (mustard aphids) assessed as increase in mortality at 50 to 200 mg/L after 24 to 48 hr; type: functional, organism-based
Procedure, shortened: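 Apterous adult Lipaphis erysimi reared on mustard leaves. Leaf discs carrying 30–50 aphids dipped 3 s in aqueous suspensions (10 g/L DMSO/acetone stock, 0.5% emulsifier) at 50, 100, 200 mg/L final, blotted, held at 25 ± 1 °C and 50–60% RH. Mortality scored at 24 and 48 h, corrected against solvent control. Triplicate; LC50/LC90 by probit–log concentration regression.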

[12] = system: Sf9; assay: Cytotoxicity against Spodoptera frugiperda (fall armyworm) Sf9 cells assessed as growth inhibition at 1 to 200 mg/L after 6 to 24 hr by MTT assay; type: functional, cell-based
Procedure, shortened: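 Sf9 insect cells grown at 27 °C in TC-199-MK with 10% FCS, L-glutamine and penicillin–streptomycin–neomycin. Log-phase cells exposed to compounds (DMSO stock, 1% final solvent), 6, 12 or 24 h. MTT (5 mg/mL stock) added for a further 3 h, formazan dissolved in DMSO, A570 read. Inhibition = (A control − A treated)/A control ×100. Solvent-only control, triplicate.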

Row | SMILES | Activity [3] | mortality at 1 µg/mL [8] | Activity [10] | Activity [11] | further results
1 | O=C(O)C1Cc2c([nH]c3ccccc23)C(c2ccccc2)N1 (stereo unspecified) | Dose-dependent effect | < 34.9% | – | – | mortality at 50 µg/mL [1]: 36.4%; LC90 [2]: 88.29 µg/mL (≈ 302 µM); Activity [4]: Active; inhibition of growth at 200 µg/mL [5]: 71.5%; mortality at 200 µg/mL [6]: 87.3%; LC90 [7]: 240.1 µg/mL (≈ 821 µM); mortality at 100 µg/mL [9]: 93.3%
2 | COC(=O)C1Cc2c([nH]c3ccccc23)CN1 (stereo unspecified) | Dose-dependent effect | < 34.9% | Active | Active | –
3 | COC(=O)C1Cc2c([nH]c3ccccc23)C(c2ccccc2)N1 (stereo unspecified) | Dose-dependent effect | < 34.9% | Active | Active | –
4 | COC(=O)c1cc2c([nH]c3ccccc32)c(-c2ccc(Cl)cc2)n1 | Dose-dependent effect | < 34.9% | Active | Active | –
5 | COC(=O)c1cc2c([nH]c3ccccc32)c(-c2ccccc2)n1 | Dose-dependent effect | < 34.9% | – | – | mortality at 50 µg/mL [1]: 15.3%; LC90 [2]: 295.13 µg/mL (≈ 976 µM); LC50 ([2]; Culex quinquefasciatus, Instar larval stage, 24 h): 24 µg/mL (≈ 79.3 µM); Activity [4]: Active; mortality at 200 µg/mL [6]: 75.8%; LC90 [7]: 418.63 µg/mL (≈ 1380 µM); LC50 ([7]; Lipaphis erysimi, in Brassica, 48 h): 68 µg/mL (≈ 225 µM); mortality at 100 µg/mL [9]: 80.5%
6 | COC(=O)c1cc2c([nH]c3ccccc32)c(C)n1 | Dose-dependent effect | < 34.9% | Active | Active | –
7 | CC1NC(C(=O)O)Cc2c1[nH]c1ccccc21 (stereo unspecified) | Dose-dependent effect | < 34.9% | Active | Active | –
8 | COc1cc(C2NC(C(=O)O)Cc3c2[nH]c2ccccc32)ccc1O (stereo unspecified) | Dose-dependent effect | < 34.9% | Active | Active | –
9 | Cc1nc(C(=O)O)cc2c1[nH]c1ccccc12 [HARMAN-3-CARBOXYLIC ACID] | Dose-dependent effect | < 34.9% | Active | Active | –
10 | COC(=O)C1Cc2c([nH]c3ccccc23)C(C)N1 (stereo unspecified) | Dose-dependent effect | < 34.9% | Active | Active | –
11 | COC(=O)c1cc2c([nH]c3ccccc32)c(-c2c(C)nn(-c3ccccc3)c2Cl)n1 | Dose-dependent effect | < 34.9% | Active | Active | inhibition of growth at 200 µg/mL [5]: 60.9%
12 | O=C(O)C1Cc2c([nH]c3ccccc23)CN1 (stereo unspecified) | Dose-dependent effect | < 34.9% | Active | Active | –
13 | COC(=O)C1Cc2c([nH]c3ccccc23)C(c2ccc(O)c(OC)c2)N1 (stereo unspecified) | Dose-dependent effect | < 34.9% | Active | Active | –
14 | COC(=O)C1Cc2c([nH]c3ccccc23)C(C(Cl)(Cl)Cl)N1 (stereo unspecified) | Dose-dependent effect | < 34.9% | Active | Active | growth inhibition (GI) [12]: inactive
15 | COC(=O)c1cc2c([nH]c3ccccc32)c(-c2ccccc2O)n1 | Dose-dependent effect | < 34.9% | Active | Active | –
16 | COc1ccc2c(c1)[nH]c1c(C)nccc12 [HARMINE] | – | – | Active | Active | Imax [5]: 40.31%; mortality at 200 µg/mL [6]: 49.6%
17 | O=C(O)C1Cc2c([nH]c3ccccc23)C(C(Cl)(Cl)Cl)N1 (stereo unspecified) | Dose-dependent effect | < 34.9% | Active | Active | –

Source: ChEMBL document CHEMBL3045688, “Cytotoxic and insecticidal activities of derivatives of harmine, a natural insecticidal component isolated from Peganum harmala” (2010)
